{"source": "ChEMBL document CHEMBL1138264", "about": "“Aromatic lipoxin A4 and lipoxin B4 analogues display potent biological activities” (J Med Chem, 2007)", "key": {"[1]": {"test_system": "THP-1", "experiment": "Induction of F-actin rearrangement in human THP1 cells at 1 nM after 15 mins", "type": "functional, cell-based", "procedure,_shortened": "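PMA-differentiated THP-1 cells (1 × 10^6/well) on glass coverslips, exposed to stimulus at 1 nM for 15 min. Fixed in 3.8% paraformaldehyde, permeabilized with 0.1% Triton X-100, stained with 0.33 µmol/L Oregon Green-phalloidin for 30 min. F-actin localization imaged by fluorescence microscopy (×100 oil objective); three independent experiments.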"}, "[2]": {"test_system": "THP-1", "experiment": "Increase in human THP1 cells mediated phagocytosis of apoptotic polymorphonuclear leukocytes at 0.1 pM to 1 nM after 15 mins", "type": "functional, cell-based", "procedure,_shortened": "(§1)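 THP-1 cells differentiated with 100 nM PMA for 48 h (5 × 10^5 cells/well), pretreated 15 min at 37 °C, then co-incubated 2 h at 37 °C with 1 × 10^6 human PMNs made apoptotic by 20 h culture. Vehicle was 0.1% DMSO or ethanol. After cold PBS washes, myeloperoxidase staining; % THP-1 cells containing ≥1 PMN (≥400 cells, duplicate wells); n = 3.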"}, "[3]": {"test_system": "THP-1", "experiment": "Increase in human THP1 cells adherence to laminin after 30 mins", "type": "functional, cell-based", "procedure,_shortened": "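THP-1 cells loaded with 1 µM BCECF-AM for 20 min at 37 °C, then resuspended at 3.3 × 10^6/mL in PBS2+ with 0.1% BSA. Cells settled 10 min on laminin-coated wells, then given agonist or vehicle for 30 min at 37 °C. Washed, lysed in NaOH/SDS, fluorescence read. Percent adherence above vehicle; three experiments, each in triplicate.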"}, "[4]": {"test_system": "THP-1", "experiment": "Increase in human THP1 cells mediated phagocytosis of apoptotic polymorphonuclear leukocytes at 0.01 pM after 15 mins", "type": "functional, cell-based", "procedure,_shortened": "as §1"}, "[5]": {"test_system": "Mus musculus", "experiment": "Decrease in zymosan-induced neutrophil accumulation in mouse model of peritonitis at 50 ug/kg, iv", "type": "functional, organism-based", "procedure,_shortened": "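Zymosan A peritonitis in mice: analogue at 0.5-50 µg/kg given intravenously (vehicle n = 15; n = 6 per dose group), followed 5 min later by i.p. zymosan A, 1 mg in 0.5 mL sterile PBS. Peritoneal lavage at 4 h with PBS/3 mM EDTA/heparin. Cells Fc-blocked, stained with PE anti-Gr-1 and counted as neutrophils (Gr-1+). Mean ± SEM versus vehicle.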"}, "[6]": {"test_system": "THP-1", "experiment": "Increase in human THP1 cells mediated phagocytosis of apoptotic polymorphonuclear leukocytes at 1 pM in presence of pan-FPR/ALXR antagonist Boc2", "type": "functional, cell-based", "procedure,_shortened": "(§2)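 PMA-differentiated THP-1 cells given Boc2 (100 µM), with or without stimulus, for 15 min at 37 °C. Then co-incubated 2 h with apoptotic human PMNs. Phagocytosis scored by myeloperoxidase staining as % THP-1 cells containing PMNs; mean ± SEM, n = 3, compared with no Boc2.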"}, "[7]": {"test_system": "THP-1", "experiment": "Increase in human THP1 cells mediated phagocytosis of apoptotic polymorphonuclear leukocytes at 1 nM in presence of pan-FPR/ALXR antagonist Boc2", "type": "functional, cell-based", "procedure,_shortened": "as §2"}, "[8]": {"test_system": "THP-1", "experiment": "Increase in human THP1 cells mediated phagocytosis of apoptotic polymorphonuclear leukocytes at 1 nM after 15 mins", "type": "functional, cell-based", "procedure,_shortened": "as §1"}, "[9]": {"test_system": "THP-1", "experiment": "Increase in human THP1 cells mediated phagocytosis of apoptotic polymorphonuclear leukocytes at 0.01 pM to 1 nM after 15 mins", "type": "functional, cell-based", "procedure,_shortened": "as §1"}, "[10]": {"test_system": "THP-1", "experiment": "Increase in human THP1 cells mediated phagocytosis of apoptotic polymorphonuclear leukocytes at 10 pM after 15 mins", "type": "functional, cell-based", "procedure,_shortened": "as §1"}}, "note": "Active and inactive are the calls of the source. No cut-off for these calls is given here."}
{"smiles": "CCCCC[C@@H](O)c1ccccc1/C=C/[C@@H](O)[C@@H](O)CCCC(=O)OC", "values": [{"measurement": "Activity", "setting": "[1]", "result": "Active"}, {"measurement": "Activity", "setting": "[2]", "result": "Active"}, {"measurement": "Activity", "setting": "[3]", "result": "Active"}, {"measurement": "Activity", "setting": "[4]", "result": "inactive"}, {"measurement": "Activity", "setting": "[5]", "result": "Active"}, {"measurement": "Activity", "setting": "[6]", "result": "inactive"}]}
{"smiles": "CCCCC[C@H](O)c1ccccc1/C=C/[C@@H](O)[C@@H](O)CCCC(=O)OC", "values": [{"measurement": "Activity", "setting": "[1]", "result": "Active"}, {"measurement": "Activity", "setting": "[7]", "result": "inactive"}, {"measurement": "Activity", "setting": "[3]", "result": "Active"}, {"measurement": "Activity", "setting": "[8]", "result": "Active"}]}
{"smiles": "CCCCC[C@H](O)/C=C/C=C\\C=C\\C=C\\[C@@H](O)[C@@H](O)CCCC(=O)O", "values": [{"measurement": "Activity", "setting": "[7]", "result": "inactive"}, {"measurement": "Activity", "setting": "[2]", "result": "Active"}]}
{"smiles": "CCCCC[C@@H](O)c1ccccc1/C=C/[C@@H](O)[C@@H](O)CCCC(=O)O", "values": [{"measurement": "Activity", "setting": "[9]", "result": "inactive"}]}
{"smiles": "CCCCC[C@H](O)[C@H](O)/C=C/c1ccccc1[C@@H](O)CCCC(=O)OC(C)(C)C", "values": [{"measurement": "Activity", "setting": "[1]", "result": "Active"}, {"measurement": "Activity", "setting": "[10]", "result": "Active"}]}
{"smiles": "CCCCC[C@H](O)c1ccccc1/C=C/[C@@H](O)[C@@H](O)CCCC(=O)O", "values": [{"measurement": "Activity", "setting": "[9]", "result": "inactive"}]}
